# Columns and labels:
# [1] = target: C-C chemokine receptor type 5 (Homo sapiens) (UniProt P51681); experiment: Antagonist activity at CCR5 in human THP1 cells assessed as inhibition of CCL5-induced chemotaxis at 100 nM after 2 hrs by microtiter format trans-well migration assay; assay type: functional, cell-based; details: THP-1
# In short: (§1)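 Microtiter trans-well migration assay in Gey's balanced salt solution with 1 mg/mL endotoxin-free BSA, no fetal calf serum. Migration ran 2 h at 37 °C. Compounds dissolved in DMSO and added to both top and bottom compartments, final DMSO 1%.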
# THP-1 [2] = experiment: Toxicity in human THP1 cells assessed as change in cell size at 10 nM by forward scatter flow cytometry relative to control; assay type: cell-based; details: thp-1, 0.01 µM
# [3] = target: C-C chemokine receptor type 2 (Homo sapiens) (UniProt P41597); experiment: Antagonist activity at CCR2 in human THP1 cells assessed as inhibition of CCL2-induced chemotaxis at 10 nM after 2 hrs by microtiter format trans-well migration assay; assay type: functional, cell-based; details: THP-1; in short: as §1
# Sequence of C-C chemokine receptor type 2 (Homo sapiens) (P41597 whole entry, looked up): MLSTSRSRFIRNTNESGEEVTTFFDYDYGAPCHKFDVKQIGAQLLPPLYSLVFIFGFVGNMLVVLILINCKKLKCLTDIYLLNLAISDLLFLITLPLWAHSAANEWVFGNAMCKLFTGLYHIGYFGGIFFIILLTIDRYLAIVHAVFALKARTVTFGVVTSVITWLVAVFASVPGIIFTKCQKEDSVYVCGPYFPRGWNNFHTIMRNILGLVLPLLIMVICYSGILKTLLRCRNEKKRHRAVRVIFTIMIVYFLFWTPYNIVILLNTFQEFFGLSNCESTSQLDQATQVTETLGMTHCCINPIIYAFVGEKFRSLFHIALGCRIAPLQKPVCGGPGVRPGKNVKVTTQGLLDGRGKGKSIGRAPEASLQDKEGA
# [4] = target: T1, C-C chemokine receptor type 1 (Homo sapiens) (UniProt P32246); experiment: Antagonist activity at CCR1 in human THP1 cells assessed as inhibition of CCL3-induced chemotaxis at 0.1 nM after 2 hrs by microtiter format trans-well migration assay; assay type: functional, cell-based; details: THP-1; in short: as §1
# T1 sequence (whole entry): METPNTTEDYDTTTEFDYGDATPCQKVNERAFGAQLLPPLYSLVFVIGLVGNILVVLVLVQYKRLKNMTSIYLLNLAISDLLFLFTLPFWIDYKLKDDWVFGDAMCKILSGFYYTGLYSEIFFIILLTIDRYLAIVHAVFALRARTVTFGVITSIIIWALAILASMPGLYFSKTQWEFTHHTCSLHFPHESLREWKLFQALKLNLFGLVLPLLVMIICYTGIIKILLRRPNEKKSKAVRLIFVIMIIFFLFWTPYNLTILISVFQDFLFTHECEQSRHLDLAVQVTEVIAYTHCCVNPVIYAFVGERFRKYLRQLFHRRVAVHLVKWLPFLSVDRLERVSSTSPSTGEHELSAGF
# [5] = Half life in Sprague-Dawley rat at 3 mg/kg, po administered as single dose; assay type: ADME, organism-based; design: dose 3 mg/kg, route oral; details: in vivo
# In short: (§2)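 Male Sprague-Dawley rats, three per compound, receive a single oral dose by gavage in 1% carboxymethylcellulose in 0.9% saline, with food and water ad libitum. Plasma is sampled from 5 to 480 min and drug is quantified by positive-mode LC/MS/MS after acetonitrile/formic acid extraction. The lower limit of quantitation is about 2 ng/mL. Exposure is AUC(0→t) by the linear/log trapezoidal rule, and F is oral fractional bioavailability.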
# THP-1 [6] = experiment: Endogenous chemoattractant activity at human THP1 cells assessed as cell migration at 1 nM after 2 hrs by microtiter format trans-well migration assay; assay type: functional
# [7] = target: T1, C-C chemokine receptor type 1 (Homo sapiens); experiment: Antagonist activity at CCR1 in human THP1 cells assessed as inhibition of CCL3-induced chemotaxis at 1000 nM after 2 hrs by microtiter format trans-well migration assay; assay type: functional, cell-based; details: THP-1; in short: as §1
# [8] = target: C-C chemokine receptor type 5 (Homo sapiens) (UniProt P51681); experiment: Antagonist activity at CCR5 in human THP1 cells assessed as inhibition of CCL5-induced chemotaxis at 0.01 nM after 2 hrs by microtiter format trans-well migration assay; assay type: functional, cell-based; details: THP-1; in short: as §1
# Mus musculus [9] = experiment: Antiinflammatory activity in mouse assessed as inhibition of LPS-induced TNFalpha upregulation at 0.075 mg, sc measured 2 hrs after LPS challenge; assay type: functional
# In short: (§3)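 Murine sublethal endotoxemia: LPS given intraperitoneally, with serum TNF-α measured 2 h after the LPS injection as the end point. Compound was given subcutaneously or orally. Vehicle was 0.6% DMSO and 1% carboxymethylcellulose (final concentrations) in sterile water. Effect is reported as % relative to control.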
# [10] = Antagonist activity at Interleukin-8 receptor in human PMNC assessed as inhibition of CXCL8-induced chemotaxis at 100 nM after 2 hrs by microtiter format trans-well migration assay; assay type: functional; in short: as §1
# [11] = Cmax in Sprague-Dawley rat at 3 mg/kg, po administered as single dose; assay type: ADME, organism-based; design: dose 3 mg/kg, route oral; details: in vivo; in short: as §2
# [12] = target: C-C chemokine receptor type 2 (Homo sapiens) (UniProt P41597); experiment: Antagonist activity at CCR2 in human THP1 cells assessed as inhibition of CCL2-induced chemotaxis at 100 nM after 2 hrs by microtiter format trans-well migration assay; assay type: functional, cell-based; details: THP-1; in short: as §1
# Mus musculus [13] = experiment: Antiinflammatory activity in po dosed mouse assessed as inhibition of LPS-induced TNFalpha upregulation measured 2 hrs after LPS challenge; assay type: functional
# [14] = target: C-C chemokine receptor type 2 (Homo sapiens) (UniProt P41597); experiment: Antagonist activity at CCR2 in human THP1 cells assessed as inhibition of CCL2-induced chemotaxis at 0.01 nM after 2 hrs by microtiter format trans-well migration assay; assay type: functional, cell-based; details: THP-1; in short: as §1
# Mus musculus [15] = experiment: Antiinflammatory activity in mouse assessed as inhibition of LPS-induced TNFalpha upregulation at 0.0025 ug, sc measured 2 hrs after LPS challenge; assay type: functional; in short: as §3
# [16] = target: T2, C5a anaphylatoxin chemotactic receptor 1 (Homo sapiens) (UniProt P21730); experiment: Antagonist activity at C5a receptor in human PMNC assessed as inhibition of C5a-induced chemotaxis at 10 nM after 2 hrs by microtiter format trans-well migration assay; assay type: functional; in short: as §1
# T2 sequence (whole entry): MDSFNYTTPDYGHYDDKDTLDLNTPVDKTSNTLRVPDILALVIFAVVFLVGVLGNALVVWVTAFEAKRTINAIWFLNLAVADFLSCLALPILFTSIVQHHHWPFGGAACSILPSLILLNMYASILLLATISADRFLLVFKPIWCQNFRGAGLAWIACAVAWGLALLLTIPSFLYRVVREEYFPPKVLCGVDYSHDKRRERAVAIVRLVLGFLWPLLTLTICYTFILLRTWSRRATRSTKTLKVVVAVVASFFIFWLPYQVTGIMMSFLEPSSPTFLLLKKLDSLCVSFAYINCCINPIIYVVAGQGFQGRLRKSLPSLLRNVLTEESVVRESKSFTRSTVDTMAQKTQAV
# [17] = AUC (0 to t) in Sprague-Dawley rat at 3 mg/kg, po administered as single dose; assay type: ADME, organism-based; design: dose 3 mg/kg, route oral; details: plasma
# In short: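 Male Sprague-Dawley rats, three per compound per route, single dose. IV vehicle 5% DMSO in 0.9% saline; oral gavage vehicle 1% carboxymethylcellulose in 0.9% saline; fed ad libitum. Plasma taken 5–480 min post-dose, extracted with 0.1% formic acid in acetonitrile, quantified by LC/MS/MS (positive mode). AUC(0–t) by linear/log trapezoidal rule; IV curve back-extrapolated assuming initial volume 0.26 L/kg.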
# [18] = target: C-X-C chemokine receptor type 4 (Homo sapiens) (UniProt P61073); experiment: Antagonist activity at CXCR4 in human THP1 cells assessed as inhibition of CXCL12-induced chemotaxis at 0.01 nM after 2 hrs by microtiter format trans-well migration assay; assay type: functional, cell-based; details: THP-1; in short: as §1
# Sequence of C-X-C chemokine receptor type 4 (Homo sapiens) (P61073 whole entry): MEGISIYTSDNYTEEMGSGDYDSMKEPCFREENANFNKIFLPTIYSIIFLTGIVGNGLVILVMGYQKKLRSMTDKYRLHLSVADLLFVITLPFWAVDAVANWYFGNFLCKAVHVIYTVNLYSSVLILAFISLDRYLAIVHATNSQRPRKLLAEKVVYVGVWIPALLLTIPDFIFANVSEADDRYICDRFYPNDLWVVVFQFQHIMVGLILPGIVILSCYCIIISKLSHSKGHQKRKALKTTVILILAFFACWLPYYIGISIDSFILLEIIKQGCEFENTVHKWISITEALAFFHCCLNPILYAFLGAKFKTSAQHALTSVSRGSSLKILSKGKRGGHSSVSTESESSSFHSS
# [19] = target: C-X-C chemokine receptor type 4 (Homo sapiens) (UniProt P61073); experiment: Antagonist activity at CXCR4 in human THP1 cells assessed as inhibition of CXCL12-induced chemotaxis at 1 nM after 2 hrs by microtiter format trans-well migration assay; assay type: functional, cell-based; details: THP-1; in short: as §1
# Mus musculus [20] = experiment: Antiinflammatory activity in po dosed mouse assessed as inhibition of LPS-induced TNFalpha upregulation measured 2 hrs after LPS challenge relative to control; assay type: functional
# In short: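 Murine sublethal LPS endotoxemia screen. LPS is injected intraperitoneally and serum TNF-α is measured 2 h later as the end point. Compound is given subcutaneously or orally in a vehicle of 0.6% DMSO plus 1% carboxymethylcellulose (final concentrations) in sterile water. Values are % relative to control.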
# Mus musculus [21] = experiment: Antiinflammatory activity in mouse assessed as inhibition of LPS-induced TNFalpha upregulation at 0.075 mg, po measured 2 hrs after LPS challenge; assay type: functional; in short: as §3
# Sequence of C-C chemokine receptor type 5 (Homo sapiens) (P51681 whole entry, looked up): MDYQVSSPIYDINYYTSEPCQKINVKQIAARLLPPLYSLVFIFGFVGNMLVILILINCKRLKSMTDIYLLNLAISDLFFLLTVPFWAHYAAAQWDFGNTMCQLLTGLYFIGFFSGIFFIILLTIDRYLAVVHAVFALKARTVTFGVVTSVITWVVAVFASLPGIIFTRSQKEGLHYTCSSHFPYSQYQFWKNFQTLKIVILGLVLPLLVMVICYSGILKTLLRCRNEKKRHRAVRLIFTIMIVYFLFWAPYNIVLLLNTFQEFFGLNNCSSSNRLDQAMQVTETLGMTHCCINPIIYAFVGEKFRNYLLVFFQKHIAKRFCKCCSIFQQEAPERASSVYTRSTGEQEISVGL
compound,measurement,setting,value
CCCCCCCCCCC(C)(C)C(=O)N[C@H]1CCCCNC1=O,inhibition,[1],92.5%
same,fold change (FC),THP-1 [2],1.04
same,inhibition,[3],96%
same,inhibition,[4],43%
same,half-life,[5],1.7 h
same,Activity,THP-1 [6],4335%
same,inhibition,[7],99.5%
same,inhibition,[8],8.5%
same,inhibition (INH),Mus musculus [9],66%
same,inhibition at 0.1 µM,[10],128%
same,Cmax,[11],0.06 µg/mL
same,inhibition,[12],93%
same,ED50,Mus musculus [13],0.3 mg/kg
same,inhibition,[14],12%
same,inhibition (INH),Mus musculus [15],29%
same,inhibition,[16],-3%
same,AUC(0-t),[17],0.183 µg·h/mL
same,inhibition,[18],15.5%
same,inhibition,[19],99%
same,inhibition (INH),Mus musculus [20],70%
same,inhibition (INH),Mus musculus [21],80%

# — ChEMBL document CHEMBL1136923, “Highly potent, orally available anti-inflammatory broad-spectrum chemokine inhibitors” (J Med Chem, 2009)
